Source: article PMC6997517 (EBioMedicine, 2020)

Tests used:
TLR4 [1] = test: Immunofluorescence confocal microscopy of p-p65, LPS-stimulated RAW264.7 cells; assay type: cell-based, murine; conditions: TIP3 50 μM, 1 h before LPS 100 ng/ml
Summary of the method: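 RAW264.7 cells seeded on coverslips (2 × 10^5/well) and grown overnight. Stained with anti-p-p65 (1:1000, 2 h), then Alexa Fluor 546 secondary for 1 h. Nuclei stained with 5 µM Hoechst 33258. Fluorescence intensity quantified by confocal microscopy.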

[2] = tested on: mice with IMQ-induced psoriasis-like disease; test: Histology and immunohistochemistry of back skin, psoriasis model; assay type: in vivo, mouse (C57BL/6)
Summary of the method: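 Back-skin lesions from imiquimod-treated C57BL/6 mice fixed in 4% paraformaldehyde, paraffin-embedded and sectioned at 7 μm. H&E staining used for epidermal/dermal thickness, measured by microscopy. Immunohistochemistry done with HRP/DAB detection using primary antibodies to CD68, CD4 and IL-17.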

CIA mice = test: Micro-CT and histology of knee joints, CIA model; assay type: in vivo, mouse (DBA/1 J)
Summary of the method: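 DBA/1J collagen-induced arthritis mice, dosed i.p. daily from day 22. Knee bone samples fixed in 10% formalin and scanned by in vivo micro-CT. Bone mineral density measured at 1 mm below the top of the tibia within a set region of interest. Joint sections stained with H&E and examined for synovial hyperplasia, pannus, immune-cell infiltration and joint-space narrowing.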

TLR4 [3] = test: Cytokine ELISA, LPS-stimulated mBMDMs; assay type: cell-based, mouse; conditions: TIP3 1 h, then LPS 24 h
Summary of the method: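 Bone marrow flushed from femurs and tibiae of 6–7-week-old C57BL/6J mice, then differentiated with M-CSF (25 ng/ml) for 3–4 days. Cells harvested with trypsin-EDTA and replated; experiments run after 24 h. Cells pretreated with test compound for 1 h, then co-treated with LPS for 24 h. Secreted IL-6 and TNF-α measured by mouse ELISA kits.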

TLR4 [4] = test: Cytokine ELISA, LPS-stimulated THP-1-derived macrophages; assay type: cell-based, human
Summary of the method: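 THP-1 cells grown in RPMI 1640 with 10% FBS and differentiated to macrophages with 80 nM PMA for 24 h. Seeded at 2 × 10^5/well (96-well) or 5 × 10^5/well (24-well) and grown overnight. After 24 h of treatment with test compound and LPS, secreted IL-6 and TNF-α in supernatants were quantified by ELISA.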

TLR2/6 = test: TNF-α secretion, FSL-1-stimulated RAW264.7 cells; assay type: cell-based, murine; conditions: TIP3 at 50 μM
Summary of the method: (§1)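 RAW264.7 cells seeded at 2 × 10^5/well (96-well) or 5 × 10^5/well (24-well), grown overnight, then treated with test compound. Stimulus: poly(I:C), CpG-ODN (15), FSL-1 (16) or R848 (17). Supernatant cytokines read after 24 h by mouse ELISA kits (IFN-β, IL-6, TNF-α). Cells kept at 37 °C, 5% CO2.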

TLR3 = test: Cytokine ELISA, poly; assay type: cell-based, human; conditions: hMNCs, poly(I:C)
Summary of the method: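 Commercial human mononuclear cells kept in RPMI 1640 (2·05 mM L-glutamine, 10% FBS, penicillin/streptomycin). Seeded at 2 × 10^5/well and grown overnight. Stimulated with LPS or poly(I:C) alongside test compound. After 24 h, supernatant IL-6 and TNF-α measured by human sandwich ELISA.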

[5] = tested on: TNFR-mediated NLRP3 inflammasome; test: NLRP3 inflammasome activation, IL-1β secretion, TNF-α-primed THP-1 cells; assay type: cell-based; conditions: THP-1 primed with recombinant human TNF-α, activated with Nigericin
TLR4 [6] = test: Western blot, LPS-stimulated RAW264.7 cells; assay type: cell-based, murine
Summary of the method: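 Total protein extracted with M-PER reagent and quantified by BCA. Membranes incubated with primary antibodies overnight at 4 °C, washed in PBS/0·1% Tween 20, then HRP-conjugated secondary (1:1000) for 2 h. Bands detected by enhanced chemiluminescence, with β-actin as loading reference.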

HEK-Blue™ hTLR4 cells = test: MTT cell viability, HEK-Blue hTLR4 cells; assay type: cell-based, human; conditions: n ≥ 3
Summary of the method: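 MTT colourimetric viability assay. HEK-Blue hTLR4 cells (high-glucose DMEM, 10% FBS, normocin) seeded at 5 × 10^4/well. RAW264.7 cells seeded at 2 × 10^5/well. Both grown overnight before exposure to test compound.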

TLR9 = test: TNF-α secretion, CpG-ODN-stimulated RAW264.7 cells; assay type: cell-based, murine; conditions: TIP3 at 50 μM
Summary of the method: as §1

[7] = tested on: TLR4-mediated NLRP3 inflammasome; test: NLRP3 inflammasome activation, IL-1β secretion, LPS-primed THP-1 cells; assay type: cell-based, human; conditions: THP-1 primed with LPS, activated with Nigericin; n ≥ 3
TLR4 [8] = test: Quantitative RT-PCR, LPS-stimulated RAW264.7 cells; assay type: cell-based, murine; conditions: TIP3 50 μM 1 h before LPS 100 ng/ml, 3 h; normalized to β-actin
Summary of the method: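 Total RNA isolated with TRIzol and reverse-transcribed to cDNA. qPCR run with SYBR Green and gene-specific primers (reference genes β-actin and Gapdh). Relative expression calculated by the ΔΔCt method.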

IL-1 receptor (IL-1R) = test: IL-8 secretion, IL-1β-activated THP-1 cells; assay type: cell-based, human; conditions: THP-1 activated with IL-1β
TLR4 [9] = test: NO secretion assay, LPS-stimulated mBMDMs; assay type: cell-based, mouse
Summary of the method: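 Bone marrow macrophages from C57BL/6J femurs/tibiae, differentiated with M-CSF (25 ng/ml) for 3–4 days and replated 24 h before use. Seeded at 2 × 10^5/well, grown overnight. Pretreated with test compound for 1 h, then co-treated with LPS. Extracellular NO in supernatant measured with a nitric oxide detection kit by absorbance at 550 nm.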

[10] = TIP3 10 and 50 nmol/g, H&E, five skin samples per group

DYDVCVCH [TIP3]
LPS-induced p65 phosphorylation (confocal) (TLR4 [1]): decreased the LPS-induced p65 phosphorylation
thickness of the dermis [2, 10]: noticeably attenuated thickness of the epidermis (yellow arrowheads) and dermis
thickness of the epidermis [2, 10]: noticeably attenuated thickness of the epidermis
overexpression of CD4 in skin ([2]; immunohistochemistry): effectively attenuated the overexpression of CD68, CD4
overexpression of CD68 in skin ([2]; immunohistochemistry): effectively attenuated the overexpression of CD68
overexpression of IL-17 in skin ([2]; immunohistochemistry): effectively attenuated the overexpression of CD68, CD4, and IL-17
bone destruction recovery (knee joint) (CIA mice; TIP3 10 nmol/g, micro-CT): remarkable recovery from the bone destruction
inflammation score (CIA mice; TIP3-treated CIA mice, Fig. 4j synovial hyperplasia score): significantly lower inflammation score
synovial hyperplasia score (CIA mice; prolonged TIP3 treatment): substantially reduces inflammation
TLR4-mediated IL-6 secretion (TLR4 [3]): suppressed the TLR4-mediated secretion of IL-6
TLR4-mediated TNF-α secretion (TLR4 [3]): suppressed the TLR4-mediated secretion of IL-6 and TNF-α
IL-6 secretion (TLR4 [4]): significant dose-dependent inhibitory effect
TNF-α secretion (TLR4 [4]): significant dose-dependent inhibitory effect
TNF-α secretion mediated by TLR2/6 (TLR2/6): somewhat weak inhibition
TLR3-mediated TNF-α secretion (TLR3): significantly inhibited
IL-1β secretion [5]: not in the TNF-α-primed cells
ATF3 expression (TLR4 [6]): hindered the LPS-induced expression of activating transcription factor 3 (ATF3)
COX2 expression (TLR4 [6]): represses the LPS-induced extracellular secretion of NO and the expression of iNOS and COX2 in a dose-dependent manner
Iκ-Bα degradation (TLR4 [6]): inhibiting Iκ-Bα degradation
iNOS expression (TLR4 [6]): represses the LPS-induced extracellular secretion of NO and the expression of iNOS and COX2 in a dose-dependent manner
phosphorylation of ERK (TLR4 [6]): inhibiting the phosphorylation of c-Jun N-terminal kinase (JNK), p38 MAPK, extracellular signal–regulated kinase (ERK)
phosphorylation of IRF3 (p-IRF3) (TLR4 [6]): inhibiting Iκ-Bα degradation, and phosphorylation of the p65 subunit of NF-κB, and IRF3
phosphorylation of JNK (TLR4 [6]): inhibiting the phosphorylation of c-Jun N-terminal kinase (JNK)
phosphorylation of p38 (TLR4 [6]): inhibiting the phosphorylation of c-Jun N-terminal kinase (JNK), p38 MAPK
phosphorylation of p65 subunit of NF-κB (p-p65) (TLR4 [6]): inhibiting Iκ-Bα degradation, and phosphorylation of the p65 subunit of NF-κB
cell viability / cytotoxicity (HEK-Blue™ hTLR4 cells; 12·5 to 50 μM): did not show any significant cytotoxicity
cell viability / cytotoxicity (HEK-Blue™ hTLR4 cells; high concentration, 100 μM): slight cytotoxicity
TNF-α secretion mediated by TLR9 (TLR9): somewhat weak inhibition
IL-1β secretion [7]: dose-dependently inhibits IL-1β secretion in LPS-primed cells
Cxcl-10 mRNA expression (TLR4 [8]): significantly inhibited the mRNA expression
Ifn-β mRNA expression (TLR4 [8]): significantly inhibited the mRNA expression
Il-1β mRNA expression (TLR4 [8]): significantly inhibited the mRNA expression
Il-6 mRNA expression (TLR4 [8]): significantly inhibited the mRNA expression
Tnf-α mRNA expression (TLR4 [8]): significantly inhibited the mRNA expression
IL-8 secretion (IL-1 receptor (IL-1R)): did not hinder the secretion of IL-8
LPS-induced extracellular NO (TLR4 [9]): significant reduction
